Screening results as filed in PubChem BioAssay.
In the library only some 1.8% were active in any assay of this set; here they are far more common.
M5 ag = agonists of human muscarinic M5 receptor (CHRM5). CHO-K1 hM5 cells, Fluo-8 calcium fluorescence; 0% DMSO wells, 100% maximal acetylcholine response. activation, % at 3 µM. actives 0.19% (n = 360,000);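 active = activation above the run's mean over test compounds plus 3 SD, cut at about 23% in these data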;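 also: signal is peak over basal fluorescence ratio across the kinetic read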
Target sequence (P08912 whole entry, looked up): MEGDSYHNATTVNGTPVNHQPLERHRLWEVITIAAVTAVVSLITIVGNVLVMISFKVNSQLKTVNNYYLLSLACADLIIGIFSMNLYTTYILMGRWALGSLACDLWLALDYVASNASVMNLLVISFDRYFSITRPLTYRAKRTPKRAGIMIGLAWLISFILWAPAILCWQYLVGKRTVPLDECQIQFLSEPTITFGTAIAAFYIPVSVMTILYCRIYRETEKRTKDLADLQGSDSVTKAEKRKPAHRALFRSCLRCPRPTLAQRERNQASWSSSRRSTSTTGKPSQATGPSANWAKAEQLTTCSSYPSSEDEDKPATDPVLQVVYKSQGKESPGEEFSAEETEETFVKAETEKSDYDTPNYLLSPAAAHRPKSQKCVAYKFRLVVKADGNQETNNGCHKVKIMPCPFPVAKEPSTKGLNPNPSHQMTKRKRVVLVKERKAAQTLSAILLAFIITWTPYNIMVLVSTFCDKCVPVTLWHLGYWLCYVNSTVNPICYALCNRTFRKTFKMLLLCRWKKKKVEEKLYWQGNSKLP
M4 PAM = potentiates acetylcholine response at human M4 receptor | P08173 | CHO-K1 hM4/Gqi5, Fluo-8 calcium fluorescence, ACh EC20; 0% = ACh EC20, 100% = maximal ACh | activation, % at 3 µM | actives 0.4% (n = 360,000);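 active = activation above its plate's cutoff, the mean activation of sample wells plus 3 SD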
CHRM5 PAM = CHRM5 positive allosteric modulation. activation, % at 3 µM. P08912. CHO-K1 hM5, Fluo-8 calcium, ACh EC20 PAM; 0% = ACh EC20, 100% = ACh EC100. actives 0.3% (n = 360,000);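 active = activation above the run cutoff, the mean activation of all test compounds plus 3 SD, cut at about 18% in these data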
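System – CHO-K1 hM5 cells · Compound – 3 µM, single dose · Incubation – compound preincubation 140 s before EC20 acetylcholine addition · Technique – Fluo-8 calcium fluorescence · Measure – Max/basal fluorescence ratio as % of EC20–EC100 ACh window · Benchmarks – low control EC20 acetylcholine (0%), high control EC100 acetylcholine (100%) · Replication – singlicate, one well per test compound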
CHRM4 agonist = agonists of human muscarinic M4 receptor (CHRM4); P08173; CHO-K1 hM4/Gqi5, Fluo-8 calcium fluorescence; vehicle 0%, full acetylcholine response 100%; activation, % at 3 µM; actives 0.14% (n = 360,000); AID 624127;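 active = activation above the run mean over all test wells plus 3 SD, cut at about 32% in these data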;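 also: peak over basal fluorescence ratio per well then scaled between controls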
CHRM4 antagonist = blocks acetylcholine activation of human M4 receptor | CHO-hM4 cells, ACh EC80, Fluo-8 calcium fluorescence | actives 0.73% (n = 360,000) | P08173 | inhibition, % at 3 µM | AID 624125;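 active = inhibition above its plate's cutoff, the mean inhibition of sample wells plus 3 SD, cut at about 27% in these data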
M5 antag = antagonists of human muscarinic M5 receptor (CHRM5); P08912; CHO-hM5 cells, Fluo-8 calcium fluorescence, ACh EC80; inhibition, % at 3 µM; actives 0.59% (n = 360,000); AID 624040;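 active = inhibition above a per-plate cutoff, the mean of that plate's test compounds plus 3 SD, cut at about 27% in these data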
Each line names hits and unclear results; the compound was inactive in the other large screens.

O=C(NCc1ccccc1)C1=C[C@@H](c2coc3ccccc3c2=O)C[C@@H](OCCCCO)O1	M5 antag 27.8
CC(C)Cc1ccc(C(C)C(=O)Nc2cccnc2)cc1 (configuration not stated)	M5 ag 32.1
O=C1CSC(c2ccccc2)N1c1ccc([N+](=O)[O-])cc1 (configuration not stated)	CHRM4 antagonist 33.3
CCOC(=O)[C@]12CCC=C1N(CCC1=CCCCC1)C(=O)[C@H](CC(=O)N1CCCCC1)C2	none
COC(=O)c1ccc(CN2CCC(CO)(Cc3cccc(OC)c3)CC2)cc1	none
CN(C)c1ccc(C=C(C#N)C(=O)c2ccccc2)cc1Br	none
CC1(C(=O)NCc2ccccc2)CN(S(C)(=O)=O)CC(=O)N1CCc1c[nH]c2ccccc12 (configuration not stated)	none
O=C(N1CCOCC1)C12OC3CC(CC(C3)O1)O2	none
CC1CCCCC1n1c(-c2cccnc2)n[nH]c1=S (configuration not stated)	none
Cc1ccc(-c2c(C(=O)N/N=C/c3cccs3)nnn2-c2nonc2N)cc1	none
C=CCN1C(=O)/C(=C2/Sc3ccccc3N2CC)SC1=S	none
O=C(Nc1ccc([N+](=O)[O-])cc1)Nc1ccc(Cl)cc1F	M5 antag 40.7
CCC(=O)Nc1cccc(-c2ccc(N3CCC(C)CC3)nn2)c1	CHRM5 PAM 20.4
Cc1cc(C)c2c(N)c(C(=O)NC3CCCC3)sc2n1	M4 PAM 52, CHRM4 agonist 36, CHRM4 antagonist 61
C[C@@H]1CCCCO[C@H](CN(C)S(=O)(=O)c2cn(C)cn2)[C@H](C)CN([C@@H](C)CO)C(=O)c2cc(NC(=O)c3ccccc3)ccc2O1	none
Cc1c(CN2CCC(CO)(CCOc3ccccc3)CC2)[nH]c2c(Cl)cccc12	CHRM4 antagonist 28.8
O=C(NCCC1=CCCCC1)C(=O)NCc1ccncc1	M4 PAM 21.4
O=C(Nc1ccncc1)Nc1cccc(C(F)(F)F)c1	none
Cc1ccc(C(=O)c2coc3c2C(=O)C(=O)c2ccccc2-3)cc1	M5 antag 35.7
CCc1ccc2c(F)cccc2n1	none
COc1ccc(Br)c(Cn2c(C)c(C(=O)NCc3cccc([N+](=O)[O-])c3)sc2=O)c1	CHRM4 antagonist 30.8
Cc1noc(C)c1S(=O)(=O)Nc1ccc2c(c1)C(=O)N([C@H](C)CO)C[C@H](C)[C@@H](CN(C)S(=O)(=O)c1ccc(F)cc1)O2	none
CC(=O)N[C@@H]1C=C[C@@H](CC(=O)NCc2ccc(Cl)cc2)O[C@@H]1CO	none
Cn1ccc(C(=O)N/N=C/c2c[nH]c3ccccc23)n1	CHRM5 PAM 27.8
COc1ccccc1CN1CCC(CNS(=O)(=O)c2cc(-c3onc(C)c3C)ccc2OC)CC1	CHRM4 antagonist 42
COc1cc2cc(C(=O)NCCc3c[nH]c4ccccc34)c(N)nc2cc1OC	M5 ag 24.0, CHRM4 agonist 32.8
Cc1cccc(Nc2nc(-c3c(C)nc4ccccn34)cs2)c1	CHRM4 antagonist 31, M5 antag 35
COc1ccccc1CNC(=O)Nc1nnc([C@H]2C[C@H](O)[C@@H](CO)O2)s1	none
CC(=O)Nc1ccc(CN2CCCN(C)CC2)cc1	M5 antag 30
O=C(O)c1ccccc1C(=O)Nc1nc(-c2ccc3ccccc3c2)cs1	M4 PAM 23.5
CC(C)(C)C(=O)c1c(N)[nH]c(C(=O)c2ccccc2)c1-c1c(F)cccc1F	none
COc1ccc(N2CCN(c3ncnc4c3[nH]c3ccccc34)CC2)cc1	CHRM4 antagonist 28, M5 antag 28
COc1ccc(CC(=O)NC(C)c2nnc(SCCC(=O)Nc3ccccc3)n2C)cc1 (configuration not stated)	CHRM5 PAM 18.1
COC(=O)C[C@@H]1OC[C@H](Cc2ccccc2)N1S(=O)(=O)c1ccc(C)cc1	none
CCCCn1nnnc1C1(C)CCC(=O)N1CCCN1CCOCC1 (configuration not stated)	none
O=C(CSc1nnc2c(n1)[nH]c1ccccc12)OCc1ccccc1	none
CCCCCCCCCCCCCCCC[n+]1ccccc1	CHRM4 antagonist 44.6, M5 antag 86.5
O=C(Nc1nccs1)c1sc2cc(Cl)ccc2c1Cl	M4 PAM 24.8, CHRM5 PAM 22.9
Cc1ccc(S(=O)(=O)N2CCCC2c2nc3ccccc3s2)cc1 (configuration not stated)	CHRM5 PAM 18
CCOC(=O)[C@]12CCC=C1N(Cc1cccc3ccccc13)C(=O)[C@H](CC(=O)NCCCN1CCCC1=O)C2	none
Cc1cccc(CN2[C@H](COC(=O)Nc3ccccc3)C=CS2(=O)=O)c1	none
COC(=O)c1ccc(C(=O)NC2CCSc3ccccc32)cc1 (configuration not stated)	none
CCOC(=O)c1sc(=NC(=O)c2ccc(S(=O)(=O)N(C)c3ccccc3)cc2)n(C)c1C	M4 PAM 27
O=C1CCCN1CCCNS(=O)(=O)c1cccs1	none
CCOC(=O)[C@]12CCCC=C1N(Cc1cccc3ccccc13)C(=O)[C@H](CC(=O)NCCCCc1ccccc1)C2	none
CCN(CC)S(=O)(=O)c1ccc(C(=O)Nc2c3c(nn2C(C)(C)C)CS(=O)(=O)C3)cc1	CHRM4 antagonist 27
O=C(NCc1cccnc1)c1cc(C2CCCCN2S(=O)(=O)Cc2ccccc2)on1 (configuration not stated)	none
CC1=CC(C)(C)N2C(=O)C(=O)c3cc(OC(=O)c4ccco4)cc1c32	M5 ag 35.9
Cc1cc(S(=O)(=O)c2ccc(Cl)cc2)nc(S(=O)(=O)c2ccc(Cl)cc2)c1C#N	CHRM4 antagonist 87.5
CCC(=O)N1CCCC(C)(C(=O)Nc2ccc3scnc3c2)C1 (configuration not stated)	none
C(=C\c1ccccc1)/CN1CCN(C(c2ccccc2)c2nnnn2C2CCCC2)CC1 (configuration not stated)	M5 antag 44.2
